Experimental data as given in ChEMBL document CHEMBL3259782, “Synthesis and biological evaluation of chalcones as potential antileishmanial agents” (Eur J Med Chem, 2014).

Columns and labels:
Leishmania donovani [1] = experiment: Antiamastigote activity against amastigote stage of Leishmania donovani MHOM/IN/80/Dd8 expressing luciferase firefly reporter gene infected in mouse J774A1 cells after 72 hrs by luminescence assay; assay type: functional, organism-based; conditions: MHOM/IN/80/Dd8, J774.A1, 72 h
Summary of the method: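 J-774A.1 macrophages were seeded at 4 x 10^4/mL in RPMI-1640 with 10% heat-inactivated FCS at 37 °C, 5% CO2. After 24 h they were infected with stationary-phase luciferase-expressing promastigotes at 4 x 10^5/mL. Uninternalized parasites were washed off after 24 h. Compounds were tested at 7 dilutions from 40 µM for 72 h. Luminescence was read with Steady Glo. IC50 came from four-parameter Hill fitting, averaged over at least duplicates.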

Leishmania donovani [2] = experiment: Antipromastigote activity against Leishmania donovani MHOM/IN/80/Dd8 expressing luciferase firefly reporter gene at 25 uM after 96 hrs by luminescence assay; conditions: MHOM/IN/80/Dd8, 96 h
[3] = Cytotoxicity against African green monkey Vero cells assessed as cell viability after 72 hrs by MTT assay; assay type: cell-based; conditions: chlorocebus sabaeus
Summary of the method: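 Vero cells at 1 x 10^5/mL were exposed to 7 concentrations from 400 µM at 37 °C in CO2 for 72 h. MTT (5 mg/mL in PBS) was then added for 2 h at 37°C. Formazan was dissolved in DMSO and absorbance read at 540 nm. CC50 was estimated and averaged over at least duplicates.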

[4] = (§1) Selectivity index, ratio of CC50 for African green monkey Vero cells to IC50 for promastigote stage of Leishmania donovani MHOM/IN/80/Dd8; assay type: functional; conditions: in the assay text read “amastigote stage” for “promastigote stage”
Summary of the method: (§2)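 SI was calculated as Vero CC50 (MTT, 72 h) divided by IC50 against intracellular amastigotes in J-774A.1 cells (luciferase luminescence, 72 h).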

Leishmania donovani [5] = experiment: Antileishmanial activity against Leishmania donovani MHOM/IN/80/Dd8 infected in golden hamster assessed as inhibition of amastigotes multiplication at 50 mg/kg, ip for 10 days treatment started 15 days after infection measured on day 7; assay type: functional; conditions: MHOM/IN/80/Dd8, ip, route intraperitoneal
Summary of the method: (§3)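 Golden hamsters of both sexes were infected intracardially with 1 x 10^7 amastigotes. A pre-treatment splenic biopsy was taken after 15 days, and only animals with +1 grade infection (5-10 amastigotes/100 spleen cell nuclei) were used, five per compound. Dosing began 2 days after that biopsy and ran on consecutive days. Splenic biopsy on day 7 after the last dose was Giemsa-stained. PI = 100-[(ANAT x 100)/(INAT x TIUC)].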

Leishmania donovani [6] = experiment: Antileishmanial activity against Leishmania donovani MHOM/IN/80/Dd8 infected in golden hamster assessed as inhibition of amastigotes multiplication at 100 mg/kg, ip for 5 days treatment started 15 days after infection measured on day 7; assay type: functional; conditions: MHOM/IN/80/Dd8, ip, route intraperitoneal; summary of the method: as §3
Vero = experiment: as §1; assay type: functional; conditions: in the assay text read “amastigote stage” for “promastigote stage”; summary of the method: as §2
Leishmania donovani [7] = experiment: Antileishmanial activity against Leishmania donovani MHOM/IN/80/Dd8 infected in golden hamster assessed as inhibition of amastigotes multiplication at 40 mg/kg, ip for 5 days treatment started 15 days after infection measured on day 7; assay type: functional, organism-based; design: dose 40 mg/kg; summary of the method: as §3
Leishmania donovani [8] = experiment: Antileishmanial activity against Leishmania donovani MHOM/IN/80/Dd8 infected in golden hamster assessed as inhibition of amastigotes multiplication at 30 mg/kg, po for 5 days treatment started 15 days after infection measured on day 7; assay type: functional; summary of the method: as §3
Leishmania donovani [9] = experiment: Antileishmanial activity against Leishmania donovani MHOM/IN/80/Dd8 infected in golden hamster assessed as inhibition of amastigotes multiplication at 50 mg/kg, ip for 5 days treatment started 15 days after infection measured on day 7; assay type: functional; conditions: MHOM/IN/80/Dd8, ip, route intraperitoneal; summary of the method: as §3

Row | Compound | IC50 (Leishmania donovani [1]) | inhibition at 25 µM (Leishmania donovani [2]) | CC50 at 72 h [3] | Ratio CC50/IC50 [4] | other results
1 | CC1(C)C=Cc2c(ccc(C(=O)/C=C/c3cc(C=O)ccc3O)c2O)O1 | > 20 µM | 94.5% |  |  | 
2 | CCOc1ccc(/C=C/C(=O)c2ccc(OCCN3CCCCC3)cc2)cc1 | > 20 µM | 99.9% |  |  | 
3 | COc1ccc(/C=C/C(=O)c2ccc3c(c2O)C=CC(C)(C)O3)cc1OC | 11.9 µM | 98.2% | 267 µM | 22.4 | 
4 | sodium stibogluconate |  |  |  |  | Ratio CC50/IC50 (Vero): > 8; inhibition (Leishmania donovani [7]): 89.5%
5 | CC1(C)C=Cc2c(ccc(C(=O)/C=C/c3cnc4ccccc4c3)c2O)O1 |  | 62.2% |  |  | 
6 | CC1(C)C=Cc2c(ccc(C(=O)/C=C/c3cc4ccccc4nc3Cl)c2O)O1 | 12.1 µM | 100% | 257 µM | 21.2 | 
7 | CCCCCCCCCCCCCCCCOP(=O)([O-])OCC[N+](C)(C)C [MILTEFOSINE] |  | 100% |  | 6.2 | inhibition in vivo at 30 mg/kg (Leishmania donovani [8]): 98.5%
8 | CC1(C)C=Cc2c(ccc(C(=O)/C=C/c3ccc(Br)cc3)c2O)O1 | > 20 µM | 100% |  |  | 
9 | CC1(C)C=Cc2c(ccc(C(=O)/C=C/c3ccc(F)c(F)c3)c2O)O1 | 17 µM | 99.9% | 146 µM | 8.6 | 
10 | CC1(C)C=Cc2c(ccc(C(=O)/C=C/c3ccc(O)cc3)c2O)O1 | > 20 µM | 70.2% |  |  | 
11 | CN(C)c1ccc(/C=C/C(=O)c2ccc3c(c2O)C=CC(C)(C)O3)cc1 | 19.8 µM | 97.1% | > 400 µM | >20.2 | 
12 | CC(C)=CCC/C(C)=C/COc1ccc(C(=O)/C=C/c2ccc(OCCN3CCCC3)cc2)cc1 |  | 100% |  |  | 
13 | CC1(C)C=Cc2c(ccc(C(=O)/C=C/c3ccc(F)cc3)c2O)O1 | 16.7 µM | 99% | 158 µM | 9.5 | 
14 | CC1(C)C=Cc2c(ccc(C(=O)/C=C/c3ccc(Cl)cc3)c2O)O1 | 17.9 µM | 99.9% | 92.2 µM | 5.1 | 
15 | CCN(CC)CCOc1ccc(/C=C/C(=O)c2ccc3c(c2O)C=CC(C)(C)O3)cc1 | 14.9 µM | 100% | 341 µM | 22.9 | 
16 | O=C(/C=C/c1ccc(OCCN2CCCCC2)cc1)c1ccc(OCCN2CCCCC2)cc1 | > 20 µM | 99.9% |  |  | 
17 | CC1(C)C=Cc2c(ccc(C(=O)/C=C/c3ccc(Cl)c(Cl)c3)c2O)O1 | 13.9 µM | 99.9% | 142 µM | 10.2 | 
18 | CCOc1cc(/C=C/C(=O)c2ccc3c(c2O)C=CC(C)(C)O3)ccc1F | 12.1 µM | 99.9% | 185 µM | 15.3 | 
19 | CC1(C)C=Cc2c(ccc(C(=O)/C=C/c3ccc4ccoc4c3)c2O)O1 | > 20 µM | 91.2% |  |  | 
20 | CC1(C)C=Cc2c(ccc(C(=O)/C=C/c3ccc(OCCN4CCCCC4)cc3)c2O)O1 | 17.7 µM | 100% | > 400 µM | >22.6 | 
21 | CC(C)=CCC/C(C)=C/CC/C(C)=C/COc1ccc(C(=O)/C=C/c2ccc(N(C)C)cc2)cc1 | > 20 µM | 76.1% |  |  | 
22 | CC1(C)C=Cc2c(ccc(C(=O)/C=C/c3ccc(OCCN4CCCC4)cc3)c2O)O1 | > 20 µM | 100% |  |  | 
23 | CC1(C)C=Cc2c(ccc(C(=O)/C=C/c3cccnc3)c2O)O1 | 22.2 µM | 100% | 8.6 µM | 0.4 | 

Further compounds by falling IC50 (Leishmania donovani [1]), results first:

Row | IC50 (Leishmania donovani [1]) | Compound | inhibition at 25 µM (Leishmania donovani [2]) | CC50 at 72 h [3] | Ratio CC50/IC50 [4] | other results
24 | 9.7 µM | CC1(C)C=Cc2c(ccc(C(=O)/C=C/c3ccc(Cl)cc3Cl)c2O)O1 | 99.9% | 131 µM | 13.5 | 
25 | 9.3 µM | CN(C)c1ccc(/C=C/C(=O)c2ccc(OCCN3CCCCC3)cc2)cc1 | 99.9% | 251 µM | 27 | 
26 | 9.3 µM | CC(C)=CCC/C(C)=C/COc1ccc(C(=O)/C=C/c2ccc(O)cc2)cc1 | 95.2% | 12.9 µM | 1.4 | 
27 | 8.2 µM | CC1(C)C=Cc2c(ccc(C(=O)/C=C/c3ccc(C#N)cc3)c2O)O1 | 99.6% | 80.2 µM | 9.8 | 
28 | 6.1 µM | CC(=O)Nc1ccc(/C=C/C(=O)c2ccc3c(c2O)C=CC(C)(C)O3)cc1 | 98.7% | 278 µM | 45.6 | 
29 | 5.3 µM | Cc1ccc2nc(Cl)c(/C=C/C(=O)c3ccc4c(c3O)C=CC(C)(C)O4)cc2c1 | 99.8% | 399 µM | 75.3 | 
30 | 5.2 µM | CC1(C)C=Cc2c(ccc(C(=O)/C=C/c3ccc([N+](=O)[O-])cc3)c2O)O1 | 97.4% | 106 µM | 20.4 | 
31 | 5.1 µM | CCOc1ccc(/C=C/C(=O)c2ccc3c(c2O)C=CC(C)(C)O3)cc1 | 88.9% | 215 µM | 42.1 | 
32 | 4.1 µM | CC(C)=CCOc1ccc(C(=O)/C=C/c2ccc(N(C)C)cc2)cc1 | 84.2% | > 400 µM | >97.6 | 
33 | 3.1 µM | COc1ccc(/C=C/C(=O)c2ccc(OC/C=C(\C)CCC=C(C)C)cc2)cc1 | 93% | 146 µM | 47.2 | inhibition in vivo at 50 mg/kg (Leishmania donovani [5]): 83.3%; inhibition in vivo at 100 mg/kg (Leishmania donovani [6]): 75.9%
34 | 2.8 µM | CC1(C)C=Cc2c(ccc(C(=O)/C=C/c3ccc(OCCN4CCCCC4)cc3)c2OCCN2CCCCC2)O1 | 100% | 86.5 µM | 30.9 | 
35 | 2.5 µM | CC1(C)C=Cc2c(ccc(C(=O)/C=C/c3ccc(OCCN4CCCC4)cc3)c2OCCN2CCCC2)O1 | 99.9% | 258 µM | 103.2 | 
36 | 2 µM | CC1(C)C=Cc2c(ccc(C(=O)/C=C/c3ccccn3)c2O)O1 | 99.9% | 20.5 µM | 10.2 | 
37 | 2 µM | CCN(CC)CCOc1ccc(/C=C/C(=O)c2ccc3c(c2OCCN(CC)CC)C=CC(C)(C)O3)cc1 | 100% | 325 µM | 162.5 | inhibition in vivo at 50 mg/kg (Leishmania donovani [9]): 48.5%
